JMJD2C inh = inhibitors of GASC-1 histone demethylase, primary screen, biochemical, fluorescence, DELFIA europium; AID 2099, 2009; hit rate 0.069% among 330,000; inhibition, % at 2.35 µM; GST-JMJD2C(1-420) H3K9me3 demethylation; Lysine-specific demethylase 4C (Homo sapiens), Q9H3R0;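 active means more than half of a compound's replicate wells show inhibition beyond 50%, single wells judged on their own value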;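 further: signal counts dimethyl H3K9 product captured on neutravidin plate; 0% = median of DMSO wells and 100% = 0.3 times that DMSO median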
Rtt109 HAT inh = inhibitors of C. albicans Rtt109/Vps75 HAT, primary screen, biochemical, ThioGlo CoA-SH fluorescence, plate reader; hit rate 0.16% among 330,000; inhibition, % at 34.9 µM; purified Rtt109/Vps75, 4 h; AID 540336, 2011; Histone acetyltransferase RTT109 (Candida albicans (strain SC5314 / ATCC MYA-2876)), …;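 active means inhibition of at least 50% in every replicate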
Target sequence (Q5AAJ8 whole entry, looked up): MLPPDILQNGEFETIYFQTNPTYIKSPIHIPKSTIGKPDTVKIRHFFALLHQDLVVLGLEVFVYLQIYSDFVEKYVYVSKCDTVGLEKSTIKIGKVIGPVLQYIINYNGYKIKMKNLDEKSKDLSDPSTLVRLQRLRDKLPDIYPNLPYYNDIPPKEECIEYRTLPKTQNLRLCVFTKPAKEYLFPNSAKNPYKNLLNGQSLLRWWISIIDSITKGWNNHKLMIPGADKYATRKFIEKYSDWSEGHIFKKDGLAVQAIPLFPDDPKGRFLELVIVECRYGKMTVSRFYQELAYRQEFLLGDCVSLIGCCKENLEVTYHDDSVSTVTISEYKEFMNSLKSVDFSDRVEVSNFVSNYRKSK
T cell modulator = modulators of CD8 T cell-vesicle binding, primary screen, mouse 2C CD8+ T cells, flow cytometry; hit rate 0.068% among 330,000; response (vesicle binding), % at 7 µM; AID 2052, 2009; 2C CD8+ T cell-vesicle binding; hits give low values;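 active means response, share of CD8 T cells binding vesicles, and their 90th percentile fluorescence all below set limits, cut at about 80% in these data, passing the limit was not always enough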;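 further: values below 100% mean blocked vesicle binding to the CD8+ T cells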
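material = purified 2C TCR transgenic mouse naive CD8+ T cells | controls = Unloaded micro-vesicles (low), QL9 vesicles with 0.7% DMSO (high) | detection = cytometric PE anti-B7-1 and Alexa647 anti-CD8 signals after 1% paraformaldehyde fixation | incubation = binding step 1.5 h, 37 °C, antibody labelling 20 min, ice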
NR3A LBD binder = binders of NR3A ligand-binding domain, primary screen, biophysical, differential scanning fluorimetry, uHTS. NR3A LBD differential scanning fluorimetry, Tm shift; 0% = protein alone, 100% = glycine-bound protein. Glutamate receptor ionotropic, NMDA 3A (GRIN3A) ligand-binding domain. AID 1259313, 2017. hit rate 2.5% among 340,000. Tm shift relative to glycine control, % at 25 µM;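 active means melting temperature shift of at least 10% of the positive control shift, at one fixed dose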
* hit, by the source's call; i = inactive; · = no result given. Rows were chosen to be rich in hits. Some 2.8% of all compounds tested hit in one or more screens of this group.

SMILES	JMJD2C inh	Rtt109 HAT inh	T cell modulator	NR3A LBD binder
CC(C)(C)C1CCC(=NNc2ccc(S(N)(=O)=O)cc2[N+](=O)[O-])CC1 (stereo unspecified)	-1	5	303	16*
Cc1nn(-c2ccccc2)c(Cl)c1/C=N/NC(=O)c1ccc(NS(=O)(=O)c2cccs2)cc1	11	·	129	·
CN(C(=O)CSc1nc2ccccc2c(=O)n1-c1ccc(F)cc1)C1CCS(=O)(=O)C1 (stereo unspecified)	·	-5	410	1
CCC(=O)N1CCc2cc(Br)cc(S(=O)(=O)CC(=O)OC)c21	99*	-11	195	14*
CC(C)CC(=O)Nc1nc(-c2ccc(S(=O)(=O)N3CCOCC3)cc2)cs1	13	-2	·	0
CCOc1ccc(N(CC(=O)NC2CCCCC2)C(=O)CNC(=O)c2cccs2)cc1	4	9	283	0
COc1ccc(S(=O)(=O)N2CCC(C(=O)N3CCc4ccccc4C3)CC2)cc1	34	3	555	2
Cc1ccc2nc(-c3ccc(NC(=S)NCCC(C)C)cc3)sc2c1	6	-3	449	24*
CC(Oc1coc(CN2CCN(C(=O)c3ccco3)CC2)cc1=O)c1ccccc1 (stereo unspecified)	8	-2	177	-2
CC(O)CN1CCN(C(=O)CN2C(=O)NC(c3ccccc3)(c3ccccc3)C2=O)CC1 (stereo unspecified)	0	4	273	-1
O=[N+]([O-])c1ccc(S(=O)(=O)NNC(=S)NCCc2ccccc2)cc1	-7	-12	218	-9
Cc1ccc(C)c(S(=O)(=O)NC(C)C(=O)Nc2ccc(-c3nc4ccccc4s3)cc2)c1 (stereo unspecified)	3	-7	228	25*
CCOC(=O)c1cc(-c2ccc(C)cc2)n(CCC(=O)N2CCN(c3ccccn3)CC2)c1C	-1	-13	42	13*
CC(=NNc1nc2ccccc2s1)c1ccncn1	·	15	·	-2
Cc1ccc(S(=O)(=O)Nc2ccc(C(=O)NCc3ccccn3)cc2)cc1	-16	-3	258	13*
O=C(O)c1ccccc1C(=O)c1ccc(F)c(F)c1	·	-7	·	0
CCCCNC(=O)C1=C(N)C(C(=O)Nc2ccc(C)c(S(=O)(=O)N3CCCCC3)c2)SC1=Nc1ccc(C)cc1C (stereo unspecified)	4	23	253	24*
O=C(COc1ccc(Cl)cc1Cl)Nc1ccccc1NS(=O)(=O)c1cccs1	0	2	553	5
Cc1ccc(NC(=O)Cn2sc3nc(C)cc(C)c3c2=O)c(Cl)c1	47	154*	186	4
C(=C\c1ccco1)/C1=NN(c2ccccc2)C(c2ccco2)C1 (stereo unspecified)	10	0	237	-3
COc1ccc(CC(=O)N2CCN(c3ccccc3)CC2)cc1	-10	0	90	1
CCOc1ccc(-c2c(C(=O)N/N=C/c3ccsc3)nnn2-c2nonc2N)cc1	0	-3	452	13*
COc1c(Cl)cc(Cl)cc1/C=C/C(=O)c1ccc(NC(=O)c2cccs2)cc1	31	18	120	30*
O=C(Nc1nc(-c2ccccc2Cl)cs1)c1cccnc1	-2	-3	168	10*
CSc1ccccc1NC(=O)Cc1ccccc1	-2	-2	273	0
SMILES	JMJD2C inh	Rtt109 HAT inh	T cell modulator	NR3A LBD binder
Cc1ccc(C(C)NC(=O)c2ccncc2)c(C)c1 (stereo unspecified)	0	10	332	0
COc1ccc(NC(=S)NC(NC(=O)c2cccc3ccccc23)C(Cl)(Cl)Cl)c([N+](=O)[O-])c1 (stereo unspecified)	2	-11	619	12*
O=C(CN1C(=O)C(=O)N(CCC2=CCCCC2)C1=O)c1c[nH]c2ccccc12	8	7	374	30*
COc1ccc(NC(=O)CN2CCN(c3c(C)cccc3C)CC2)cc1	11	2	272	-1
Nc1ccc(C(=O)N/N=C\C=C\c2ccc([N+](=O)[O-])cc2)cc1	0	-16	657	15*
COc1ccc(CC2(C)OC(c3ccc(Cl)cc3)=NN2C(C)=O)cc1 (stereo unspecified)	-46	6	207	13*
COc1ccc(Cl)cc1NC(=S)NCCC(c1ccccc1)c1ccccc1	-9	1	250	18*
CC1=C(C(=O)NC2CCC(C)CC2)C2(CCC(C)CC2)OC1=O (stereo unspecified)	1	-11	417	14*
CN(C)c1nc(N/N=C/c2ccccc2O)nc(Nc2ccc(F)cc2)n1	6	·	524	38*
O=C(c1ccc(Cl)cc1)N1CCN(c2cccc3[nH]ccc23)CC1	-47	0	i	15*
O=C(N/N=C/c1c[nH]c2c1ccc1ccccc12)c1ccc([N+](=O)[O-])cc1	8	7	725	39*
O=C1ON=C(c2ccccc2)/C1=C/c1ccc(OS(=O)(=O)c2ccccc2)cc1	6	13	347	-4
O=S1(=O)CC2SC(=S)N(c3ccccc3)C2C1 (stereo unspecified)	-10	·	232	0
CCc1ccc(-n2nc3ccc(NC(=O)c4ccc5c(c4)OCO5)cc3n2)cc1	2	-3	407	15*
O=C(NC(=S)Nc1cnc2ccccc2c1)c1ccccc1	-4	-13	i	-6
COc1ccc(/C=N/Nc2nc(NCc3ccco3)nc(Nc3ccc(OC)cc3)n2)cc1	3	-2	237	18*
CC(C)(Oc1ccc(Cl)cc1)C(=O)OCC(=O)NCCc1ccccc1	i	-4	466	-1
COc1ccc2c(c1)O[C@@]1(CCCC[C@@H]1C)CC2=O	-1	5	i	1
COCCN(Cc1ccco1)C(=O)C1CCCN(c2ncnc3c2nc2n3CCCCC2)C1 (stereo unspecified)	-32	25	145	-2
COc1ccc(NC(=O)c2cc(S(=O)(=O)NCC3COc4ccccc4O3)ccc2F)cc1 (stereo unspecified)	-1	0	362	3
Cc1ccc(-n2c(C)cc(/C=C3/C(=N)N4C(c5ccccc5)=CSC4=NC3=O)c2C)cc1	21	6	212	-5
NC(=O)Cn1nc(C(F)(F)F)c2c1CCCC2	-11	-1	148	27*
CCOc1cc(C(=O)NCc2ccccc2)ccc1OCC(=O)N1CCOCC1	-12	6	479	-1
Cc1nc(Nc2ccc(Cl)cc2Cl)sc1C(=O)Nc1ccccc1	11	-5	235	43*
Cc1nc(SCc2nc3c(F)cccc3[nH]2)c2oc3ccccc3c2n1	·	-2	144	-4
CCOc1ccc(C(=O)COc2ccc(NC(C)=O)cc2)cc1	-3	-14	368	-2
CCn1c(SCC(=O)Nc2ccc(C(C)=O)cc2)nc2c([nH]c3ccccc32)c1=O	1	-11	217	14*
COC(=O)[C@H](CC(C)C)NC(=O)Cn1cnc2c(OCc3ccccc3)ncnc21	·	-5	262	97*
COc1ccc(N2CCN(C(=O)CSc3nnc(-c4cccnc4)n3-c3ccccc3)CC2)cc1	31	53*	216	1
O=C(O)COc1ccccc1/C=C1\SC(=S)N(NC(=O)c2ccccc2O)C1=O	7	-5	431	-2

Source: PubChem BioAssay
